These results are taken from publication PMC3652433 (MedChemComm, 2013).

The target in one series is hMOR (Homo sapiens, UniProt P35372). Format: cell-based. The note with it: hMOR-CHO cells with Gqi5; data not shown.
For another series, the system named is HIV-1SF162. In kind it is cell-based. The note with it: human astrocytes. The method in brief:
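Human astrocytes infected with R5 HIV-1SF162; infection assessed by a luciferase-based read-out of relative Tat protein expression at 18 h post-infection. Dose–response was run per compound first. Fixed levels: test compound 100 nM, CCR5 antagonist reference 100 nM, opioid antagonist reference 1.5 μM. Values are […] ± SEM of three independent experiments; statistics vs uninfected control cells.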

The subject of the next series is astroglial cells. Nature of the series: Viability of astroglial cells, dual fluorescence labeling with AOPI. In kind it is cell-based, human. The note with it: 100 nM, data not shown.
Series [1] deals with CCR5 (Homo sapiens, UniProt P51681). Nature of the series: Ca2+ flux assay in Gqi5 transfected CCR5-MOLT-4 cells. Format: cell-based. The note with it: for Potency decrease in RANTES induced Ca2+ flux inhibition compared to maraviroc: relative to maraviroc.
Sequence of CCR5 (Homo sapiens, UniProt P51681) (P51681 whole entry): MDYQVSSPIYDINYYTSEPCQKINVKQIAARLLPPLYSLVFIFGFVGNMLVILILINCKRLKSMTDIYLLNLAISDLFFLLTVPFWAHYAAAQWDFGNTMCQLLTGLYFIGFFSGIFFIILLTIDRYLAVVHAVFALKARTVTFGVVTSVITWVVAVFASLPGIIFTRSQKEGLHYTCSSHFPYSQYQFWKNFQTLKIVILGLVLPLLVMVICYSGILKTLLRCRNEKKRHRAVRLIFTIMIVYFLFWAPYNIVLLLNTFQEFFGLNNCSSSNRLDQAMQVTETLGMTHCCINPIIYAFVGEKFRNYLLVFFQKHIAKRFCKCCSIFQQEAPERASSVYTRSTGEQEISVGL
Series [2] has as its target CCR5 (Macaca mulatta, UniProt P61813). Nature of the series: CCR5 competitive radioligand binding assay. More on the design: species or system rhesus macaque. The note with it: relative to maraviroc.
[3] abbreviates: 100 nM, R5 HIV-1SF162, 18 h post-infection.

Sequence of hMOR (P35372 whole entry): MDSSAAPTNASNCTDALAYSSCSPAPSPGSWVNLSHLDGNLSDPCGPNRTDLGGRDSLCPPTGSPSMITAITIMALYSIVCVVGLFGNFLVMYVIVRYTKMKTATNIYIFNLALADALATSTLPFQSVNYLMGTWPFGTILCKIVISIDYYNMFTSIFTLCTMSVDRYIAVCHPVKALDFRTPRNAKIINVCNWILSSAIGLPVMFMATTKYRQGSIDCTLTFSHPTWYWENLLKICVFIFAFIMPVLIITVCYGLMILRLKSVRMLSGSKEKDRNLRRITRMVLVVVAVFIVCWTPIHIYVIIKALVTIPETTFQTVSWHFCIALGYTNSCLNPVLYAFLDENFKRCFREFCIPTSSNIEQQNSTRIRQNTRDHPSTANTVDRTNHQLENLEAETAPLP

For `Cc1nnc(C(C)C)n1C1CC2CCC(C1)N2CC[C@H](NC(=O)C1CCC(F)(F)CC1)c1ccc(NC(=O)COCC(=O)NCCCCCCCNC(=O)COCC(=O)N[C@@H]2CC[C@@]3(O)[C@H]4Cc5ccc(O)c6c5[C@@]3(CCN4CC3CC3)[C@H]2O6)cc1` (some centres unmarked) [compound 1], the “MOR agonism in Ca2+ mobilization assay” value on hMOR was “No agonism was observed”. The “Effect on viral entry / Tat expression” value in the series on HIV-1SF162 (setting [3]) is “significantly effective in inhibiting viral entry”. Also, the “Decrease in Tat expression compared to maraviroc alone” value in the series on HIV-1SF162 (100 nM, vs maraviroc 100 nM) is reported as “at least a two-fold decrease in Tat expression”. Further, in the series on astroglial cells, the “Effect on viability of astroglial cells” value was “did not affect the viability of astroglial cells”. Also, the “CCR5 agonism in Ca2+ assay” value on CCR5 [1] (CCR5-MOLT-4 cells with Gqi5, data not shown) is given as “no CCR5 agonism was detected”. Also, the “Potency decrease in RANTES induced Ca2+ flux inhibition compared to maraviroc” value at CCR5 [1] is “approximately 60 fold”.
In the case of `CNC(=O)COCC(=O)NCCCCCCCNC(=O)COCC(=O)N[C@@H]1CC[C@@]2(O)[C@H]3Cc4ccc(O)c5c4[C@@]2(CCN3CC2CC2)[C@H]1O5` [compound 2], the “MOR agonism in Ca2+ mobilization assay” value on hMOR is given as “No agonism was observed”.
Take `Cc1nnc(C(C)C)n1C1CC2CCC(C1)N2CC[C@H](NC(=O)C1CCC(F)(F)CC1)c1ccc(N)cc1` (some centres unmarked) [compound 4]: the “Decrease in CCR5 binding affinity compared to maraviroc” value at CCR5 [2] is “approximately 65 fold”.
With `O=C1CC[C@@]2(O)[C@H]3Cc4ccc(O)c5c4[C@@]2(CCN3CC2CC2)[C@H]1O5` [naltrexone, reference compound], in the series with HIV-1SF162 (1.5 μM, R5 HIV-1SF162, 18 h post-infection), the “Effect on Tat production” value is given as “did not show significant effect on Tat production”.
Consider `CNC(=O)COCC(=O)NCCCCCCCNC(=O)COCC(=O)Nc1ccc([C@H](CCN2C3CCC2CC(n2c(C)nnc2C(C)C)C3)NC(=O)C2CCC(F)(F)CC2)cc1` (some centres unmarked) [compound 3], for which the “Potency decrease in RANTES induced Ca2+ flux inhibition compared to maraviroc” value at CCR5 [1] is about 300 fold.
Turning to maraviroc [reference compound], the “Effect on viral entry / Tat expression” value in the series with HIV-1SF162 (setting [3]) is on record as “considerably inhibited viral entry”.
